A value given as a limit tells only on which side of the number the result lay.

Data set [1] concerns PSMA(+) PC3 PIP cells. Nature of the data set: cell uptake and internalization. It is filed as cell-based, human. Particulars: initially; per 1 million cells. The method in brief:
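HPLC-purified 177Lu radioligands were incubated with PSMA(+) PC3 PIP cells for 1 h up to 24 h. Total cell-surface uptake and internalized fraction were expressed as percentage incubated dose per 1 million cells, mean ± SD, n = 3. Specificity was checked by blocking with excess (~10 μM) of a known PSMA inhibitor.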

Data set [2] relates to PSMA(+) PC3 PIP tumor. Nature of the data set: tissue biodistribution, PSMA. It is filed as in vivo, mouse. Particulars: 24 h.
Data set [3] concerns PSMA(+) PC3 PIP flank tumor model. Briefly: PSMA-targeted radionuclide therapy in flank tumor model. Format: in vivo, male NOD/SCID mice. Particulars: single 111 MBq i.v.
Data set [4] can be described thus: acute radiotoxicity after 8 weeks. It is filed as in vivo, male NOD/SCID mice. Conditions: 8 weeks post-treatment, 111 MBq. A digest of the protocol:
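Tumour-bearing male NOD/SCID mice (PSMA(+) PC3 PIP flank, ~60–85 mm3, 14–18 days post-inoculation) got one 111 MBq tail-vein dose of 177Lu radioligand or saline. At 8 weeks, n = 3 per group underwent complete blood analysis (haemoglobin, white cells, neutrophils, platelets) and necropsy with H&E anatomic pathology at a phenotyping core.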

In data set [5] the test system is PSMA(+) PC3 PIP cells. Briefly: clonogenic survival assay. Format: cell-based, human. Conditions: 48 h of incubation, colony formation. A digest of the protocol:
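PSMA(+) PC3 PIP and PSMA(−) PC3 flu cells were exposed to HPLC-purified 177Lu radioligands for 48 h at 37 °C, then scored for colony formation (mean ± SD, n = 3). D0 was the activity concentration (kBq/mL) giving 37% survival.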

Take `O=C([O-])CN1CCN(CC(=O)[O-])CCN(CC(=O)NCC2CCC(C(=O)N[C@@H](Cc3ccc4ccccc4c3)C(=O)NCCCC[C@H](NC(=O)N[C@@H](CCC(=O)O)C(=O)O)C(=O)O)CC2)CCN(CC(=O)[O-])CC1.[177Lu+3]` (some centres unmarked) [177Lu-PSMA-617]: the “cell uptake within PSMA(+) PC3 PIP cells” value in data set [1] was ~ 40 % of the incubated dose. In data set [2], this molecule displayed a kidney uptake of less than 0.5 ID/g. In data set [3], the median survival is recorded as 130 days and the “mice reaching a relative tumor volume > 4 times the initial volume” value is listed as “only one mouse”. Moreover, in data set [4], the parotid glands pathology entry is recorded as “mild changes”; the platelets result is listed as “significantly lower platelets than those in the other treatment groups”; the testes pathology result is “most severe degenerative changes and loss of seminiferous epithelium”. Also, in data set [5], the “D0 (37% survival)” value is recorded as 24–32 kBq/mL.

These data come from PMC8068522 (European journal of nuclear medicine and molecular imaging, 2019).
